Kd and Activity data for twelve compounds are collected here from ChEMBL document CHEMBL1212899, “Strategies for recognition of stem-loop RNA structures by synthetic ligands: application to the HIV-1 frameshift stimulatory sequence” (J Med Chem, 2010).

A short description of data set [1]: Dissociation constant Kd of the compound. In kind it is physicochemical.
Data set [2] concerns the target Nucleic Acid. The data set is described as follows: Binding affinity to HIV1 frameshift-stimulating RNA by fluorescence titration. The class given is nucleic-acid assay, Human immunodeficiency virus 1. The gist of the method: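 5′-Cy3-labelled HIV-1 FSS RNA (400 or 500 nM) in 1X PBS pH 7.2 was heated to 65 °C for 4 min, then MgCl2 was added. Compound was titrated in over 100 nM–10 μM, with at least 10 min equilibration per step. Cy3 emission at 564.1 nm was dilution-corrected, and ΔFU was fit to a 1:1 model with ligand depletion to give KD. At least 2 titrations were run.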

In data set [3] the target is Nucleic Acid. In words: Binding affinity to HIV1 frameshift-stimulating RNA by fluorescence titration in presence of yeast tRNA. The class given is nucleic-acid assay, Human immunodeficiency virus 1. In outline: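 Cy3-labelled HIV-1 FSS RNA was premixed with yeast total tRNA competitor (8 or 16 μM) in 1X PBS pH 7.2 with MgCl2, then titrated with compound. Fluorescence was read at 564.1 nm after at least 10 min equilibration per addition. Dilution-corrected ΔFU was fit to a 1-site ligand-depletion model for KD.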

Data set [4] can be described thus: Cytotoxicity against human fibroblast up to 10 uM. The class given is cell-based. To be noted: in the assay text read “up to 1 mM” for “up to 10 uM”. In outline:
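Human fibroblasts were grown in DMEM with 5% FBS at 37 °C and 5% CO2, seeded at 3.2 × 10^4 cells/well, and grown 48 h to about 80% confluence. Cells were exposed to compound in DMEM for 24 h, with mitomycin C as control. MTT was added for 4 h, formazan was dissolved in isopropanol, and absorbance was read at 600 nm.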

Each structure is given as a SMILES string.

With `CCc1nc2ccccc2cc1C(=O)N[C@@H](CCCC[C@H](NC(=O)c1cc2ccccc2nc1CC)C(=O)N1CCC[C@H]1C(=O)N[C@@H](Cc1ccccc1)C(=O)NCCCN)C(=O)N1CCC[C@H]1C(=O)N[C@@H](Cc1ccccc1)C(=O)NCCCN`, the figures for the Kd (in data set [1]; on Nucleic Acid [2] (read-out: Kd); on Nucleic Acid [3] (read-out: Kd)) were 12300 nM, 1270 nM and 1410 nM, respectively. Take `CCc1nc2cc3c(cc2cc1C(=O)N[C@@H](CSSC[C@H](NC(=O)c1cc2cc4c(cc2nc1CC)OCO4)C(=O)N1CCC[C@H]1C(=O)N[C@@H](Cc1ccccc1)C(=O)NCCCN)C(=O)N1CCC[C@H]1C(=O)N[C@@H](Cc1ccccc1)C(=O)NCCCN)OCO3`: on Nucleic Acid [2] (read-out: Kd), the dissociation constant Kd (commonly the constant that tells how readily two partners part at equilibrium) came out at 1420 nM. In data set [1], `NC[C@@H]1O[C@H](O[C@H]2[C@@H](O)[C@H](O[C@@H]3[C@@H](O)[C@H](N)C[C@H](N)[C@H]3O[C@H]3O[C@H](CN)[C@@H](O)[C@H](O)[C@H]3N)O[C@@H]2CO)[C@H](N)[C@@H](O)[C@@H]1O` [FRAMYCETIN] returned a Kd of 2600 nM. Turning to `C=CC[C@H](NC(=O)c1cc2ccccc2nc1CC)C(=O)N1CCC[C@H]1C(=O)N[C@@H](Cc1ccccc1)C(=O)NCCCN`, the figures for the Kd at Nucleic Acid [2] (read-out: Kd) and in the data set on Nucleic Acid [3] were 470 nM and “Not Active”, respectively. As for `CCc1nc2ccccc2cc1C(=O)N[C@@H](C/C=C\C[C@H](NC(=O)c1cc2ccccc2nc1CC)C(=O)N1CCC[C@H]1C(=O)N[C@@H](Cc1ccccc1)C(=O)NCCCN)C(=O)N1CCC[C@H]1C(=O)N[C@@H](Cc1ccccc1)C(=O)NCCCN`, the Kd was found to be 4660 nM in data set [1], 180 nM at Nucleic Acid [2] (read-out: Kd) and 260 nM on Nucleic Acid [3] (read-out: Kd). Besides, the Activity result in data set [4] is “Non-toxic”. In the case of `NCCCNC(=O)[C@H](Cc1ccccc1)NC(=O)[C@@H]1CCCN1C(=O)[C@H](CSSC[C@H](NC(=O)c1ccc2c(c1)C(=O)c1ccccc1C2=O)C(=O)N1CCC[C@H]1C(=O)N[C@@H](Cc1ccccc1)C(=O)NCCCN)NC(=O)c1ccc2c(c1)C(=O)c1ccccc1C2=O`, the dissociation constant Kd on Nucleic Acid [2] (read-out: Kd) was found to be 230 nM. Same read-out and setting: as for `Cc1nc2ccccc2cc1C(=O)N[C@@H](CSSC[C@H](NC(=O)c1cc2ccccc2nc1C)C(=O)N1CCC[C@H]1C(=O)N[C@@H](Cc1ccccc1)C(=O)NCCCN)C(=O)N1CCC[C@H]1C(=O)N[C@@H](Cc1ccccc1)C(=O)NCCCN`, the figure is 430 nM.

As to `NCCCNC(=O)[C@H](Cc1ccccc1)NC(=O)[C@@H]1CCCN1C(=O)[C@@H](N)CSSC[C@H](N)C(=O)N1CCC[C@H]1C(=O)N[C@@H](Cc1ccccc1)C(=O)NCCCN`, the dissociation constant (Kd) entry in the data set with Nucleic Acid [2] was “Not Active”. Take `CCc1nc2ccccc2cc1C(=O)N[C@@H](C/C=C/C[C@H](NC(=O)c1cc2ccccc2nc1CC)C(=O)N1CCC[C@H]1C(=O)N[C@@H](Cc1ccccc1)C(=O)NCCCN)C(=O)N1CCC[C@H]1C(=O)N[C@@H](Cc1ccccc1)C(=O)NCCCN`: the equilibrium dissociation constant (Kd) turned out to be 11200 nM in data set [1], 330 nM at Nucleic Acid [2] (read-out: Kd) and 390 nM on Nucleic Acid [3] (read-out: Kd). Turning to `CCc1nc2ccccc2cc1C(=O)O`, the dissociation constant Kd was 290 nM at Nucleic Acid [2] (read-out: Kd) and “Not Active” with Nucleic Acid [3]. With `NCCCNC(=O)[C@H](Cc1ccccc1)NC(=O)[C@@H]1CCCN1C(=O)[C@H](CSSC[C@H](NC(=O)c1cnc2ccccc2c1)C(=O)N1CCC[C@H]1C(=O)N[C@@H](Cc1ccccc1)C(=O)NCCCN)NC(=O)c1cnc2ccccc2c1`, the equilibrium dissociation constant (Kd) on Nucleic Acid [2] (read-out: Kd) is 650 nM. Consider `CCc1nc2ccccc2cc1C(=O)N[C@@H](CSSC[C@H](NC(=O)c1cc2ccccc2nc1CC)C(=O)N1CCC[C@H]1C(=O)N[C@@H](Cc1ccccc1)C(=O)NCCCN)C(=O)N1CCC[C@H]1C(=O)N[C@@H](Cc1ccccc1)C(=O)NCCCN`, for which the equilibrium dissociation constant (Kd) in data set [1] worked out at 7880 nM; on Nucleic Acid [2] (read-out: Kd) it was 350 nM; at Nucleic Acid [3] (read-out: Kd), 200 nM.
